Source: PubChem BioAssay
This is one part of the list. Values without a mark were called inactive. Active and inactive are the calls of the source.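 How the source made its calls, unless noted: active means mean inhibition above about 50% in the one-dose retest (limit read from the data); inactive means the rest.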

Key:
[1] = molecular target: Sentrin-specific protease 8 (Homo sapiens) (UniProt Q96LD8); assay: human SENP8 peptidase blockers, hit retest – biochemical, luminescence, single concentration, confirmation (AID 488912;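 active means mean inhibition across replicates above about 50%, limit read from the data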); settings: Recombinant SENP8, Z-RLRGG-aminoluciferin luminescence, 60 min; at 12.5 µM; hits give high values
Sentrin-specific protease 8 (Homo sapiens), sequence (Q96LD8 whole entry, looked up, the tested form may be a part): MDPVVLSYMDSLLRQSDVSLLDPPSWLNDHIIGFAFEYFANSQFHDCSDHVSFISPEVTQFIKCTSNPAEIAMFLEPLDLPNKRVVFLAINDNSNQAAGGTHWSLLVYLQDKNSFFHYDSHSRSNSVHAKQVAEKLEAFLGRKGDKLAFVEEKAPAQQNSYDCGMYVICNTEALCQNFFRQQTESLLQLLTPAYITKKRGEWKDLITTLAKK

[2] = molecular target: Sentrin-specific protease 6 (Homo sapiens) (UniProt Q9GZR1); assay: inhibition of human SENP6 catalytic domain – biochemical, luminescence, single concentration, confirmation (AID 488915); settings: recombinant SENP6, Z-RLRGG-aminoluciferin luminescence; at 12.5 µM; hits give high values
Sentrin-specific protease 6 (Homo sapiens), sequence (Q9GZR1 628-1112 limits assumed): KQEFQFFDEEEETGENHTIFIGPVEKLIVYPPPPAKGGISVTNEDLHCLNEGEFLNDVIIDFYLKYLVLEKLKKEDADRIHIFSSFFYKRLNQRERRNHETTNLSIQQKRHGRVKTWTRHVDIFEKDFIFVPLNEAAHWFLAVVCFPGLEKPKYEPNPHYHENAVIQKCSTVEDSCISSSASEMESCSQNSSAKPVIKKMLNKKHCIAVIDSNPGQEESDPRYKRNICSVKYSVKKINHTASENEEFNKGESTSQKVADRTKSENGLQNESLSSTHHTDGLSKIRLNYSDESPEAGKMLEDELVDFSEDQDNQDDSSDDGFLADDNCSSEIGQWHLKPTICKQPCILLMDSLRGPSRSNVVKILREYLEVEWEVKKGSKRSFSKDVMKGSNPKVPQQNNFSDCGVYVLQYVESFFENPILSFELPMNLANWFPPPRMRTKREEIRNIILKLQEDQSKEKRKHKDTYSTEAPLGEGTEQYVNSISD

[3] = molecular target: Sentrin-specific protease 7 (Homo sapiens) (UniProt Q9BQF6); assay: human SENP7 peptidase blockers, hit retest – biochemical, luminescence, single concentration, confirmation (AID 488917); settings: recombinant SENP7, Z-RLRGG-aminoluciferin luminescence, 40 min; at 12.5 µM; hits give high values
Sentrin-specific protease 7 (Homo sapiens), sequence (Q9BQF6 706-1050 limits assumed): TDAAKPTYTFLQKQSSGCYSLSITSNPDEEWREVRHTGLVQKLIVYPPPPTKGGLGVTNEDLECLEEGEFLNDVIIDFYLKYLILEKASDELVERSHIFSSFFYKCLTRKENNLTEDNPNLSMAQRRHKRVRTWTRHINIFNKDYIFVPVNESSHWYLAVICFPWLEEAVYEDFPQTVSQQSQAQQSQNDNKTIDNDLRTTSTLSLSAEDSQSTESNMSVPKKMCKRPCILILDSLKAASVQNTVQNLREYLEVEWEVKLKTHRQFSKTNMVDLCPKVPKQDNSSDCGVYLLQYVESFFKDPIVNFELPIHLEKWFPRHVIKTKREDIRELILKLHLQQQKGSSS

Caspase-3 (Homo sapiens) = Caspase-3 (Homo sapiens) (UniProt P42574); assay: human caspase-3 activity blockade, out-of-family – biochemical, single concentration, selectivity assay for SENP inhibitor project, confirmation (AID 488918;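 active means mean inhibition above about 50%, limit read from the data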;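 further: plate controls were enzyme with DMSO for no effect and wells without caspase-3 for full effect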); settings: purified caspase-3, Z-DEVD-aminoluciferin luminescence, 60 min; at 12.5 µM; hits give high values
Caspase-3 (Homo sapiens), sequence (P42574 28-227 limits assumed): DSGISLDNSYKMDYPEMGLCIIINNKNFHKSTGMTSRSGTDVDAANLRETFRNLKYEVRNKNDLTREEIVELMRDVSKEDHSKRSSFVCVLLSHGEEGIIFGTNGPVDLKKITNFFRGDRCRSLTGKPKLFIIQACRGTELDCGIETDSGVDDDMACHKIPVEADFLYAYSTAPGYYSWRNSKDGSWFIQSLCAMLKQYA

[4] = Ultra-Glo luciferase signal interference – biochemical, single concentration, SENP8 reaction pre-completed, artefact control for SENP inhibitor project, confirmation (AID 488919;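 active means mean inhibition above about 50% when retested at one dose, limit read from the data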;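 further: plate controls were DMSO wells with completed reaction for no effect and substrate without enzyme for full effect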); settings: Pre-incubated SENP8/Z-RLRGG-aminoluciferin, luciferase luminescence interference; at 12.5 µM; hits give high values
[5] = PERK-eIF2a-CHOP pathway stimulators, retested – cell-based, CHO-CHOP luciferase reporter, single concentration, confirmation (AID 463112; in the data active means activation above about 33%;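 further: 0% = DMSO wells and 100% = tunicamycin 10 µg/mL wells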); settings: CHO-CHOP cells, CHOP-luciferase reporter luminescence; at 10 µM; hits give high values; percent of tunicamycin response, DMSO as zero
In short: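 Assay system: CHO-CHOP luciferase reporter cell line | Compound: Single dose of 10 µM compound, 0.5% DMSO final | Timing: 6 h compound treatment, 37 °C | Technique: Steady-Glo luciferase luminescence | Benchmarks: High control tunicamycin 10 µg/mL, low control DMSO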

[6] = HIF-2a driven luciferase blockers, single dose – luminescence, 786-0 RCC cells, confirmation (AID 651580;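 active means mean inhibition across four replicates of at least 40 percent at the single tested concentration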); settings: HIF-2a luciferase reporter luminescence, overnight, at 18.8 µM, hits give high values
[7] = HIF-1a luciferase reporter signal reduction – MiaPaCa-2 cells, single concentration, counter-screen for HIF-2a inhibitor project, confirmation (AID 651589;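 active means mean inhibition of the reporter signal across four replicates at the single tested dose of 50% or more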); settings: MiaPaCa-2 HIF-1a luciferase reporter, desferoxamine, overnight; at 18.8 µM; hits give high values

Compound	inhibition [1]	inhibition [2]	inhibition [3]	inhibition (Caspase-3 (Homo sapiens))	inhibition [4]	activation [5]	inhibition [6]	inhibition [7]
O=c1[nH]c(CCl)nc2cc(-c3ccc(Cl)cc3)sc12	25.3%	45.5%	19.6%	28.2%	9.5%			
CCSc1nnc(NC(=O)c2ccc(C)cc2)s1	33.7%	23.5%	51.1% (active)	27.1%	2%			
Cc1cc(C)nc(S/C=C/C(=O)c2ccccc2)n1						83.4% (active)	58.6% (active)	98.9% (active)
CCOc1ccc(C(=O)Nc2cccc(SC)c2)cc1	-21.9%	80.1% (active)	96.7% (active)	76.3% (active)	85.8% (active)			
COc1ccc(C(=O)Nc2ccccc2C(=O)N/N=C/c2ccccc2OC)cc1	4%	43.4%	52.6% (active)	83.9% (active)	15.2%			
O=C(Nc1cccc2ccccc12)c1onc2c1CCCC2	-4.7%	75% (active)	93.2% (active)	78.6% (active)	81.4% (active)			
CCOc1ccc2nc(C(=O)N3CCCC(C)C3)sc2c1 (stereo not drawn)	59.3% (active)	68.3% (active)	86.3% (active)	62.5% (active)	66.4% (active)			
Cc1ccc(C(=O)O/N=C(\N)c2ccccn2)cc1Cl	38.5%	81.3% (active)	27.2%	53.7% (active)	50.2% (active)			
O=C1/C(=C/c2cccs2)CCC1C1CCCC1 (stereo not drawn)	50.9% (active)	52.1% (active)	50.7% (active)	60.9% (active)	36.6%			
COc1ccc(C(=O)Nc2ccc3c(c2)OCO3)cc1OC	8.9%	77.3% (active)	93.5% (active)	91.3% (active)	77.4% (active)			
CCOC(=O)c1cnc2[nH]c3ccccc3n2c1=O	30.1%	79% (active)	96.4% (active)	94.2% (active)	65.2% (active)			
CSC1=N/C(=C\C=C\c2cccs2)C(=O)S1	69.4% (active)	75.6% (active)	85.3% (active)	68.1% (active)	52.2% (active)			
c1ccc2sc(NN=C3CCCC3)nc2c1	86.8% (active)	85.9% (active)	98.8% (active)	88% (active)	15.5%			
CCOC(=O)/C(C#N)=C/c1ccc(N2CCCCC2)cc1	25.6%	34.1%	65% (active)	30.2%	10.6%			
O=C(Nc1ccccc1F)c1ccc2c(c1)OCO2	72% (active)	66.7% (active)	90.9% (active)	89.4% (active)	69.1% (active)			
COCCN(CCOC)c1nc(N)c2c(N)nc3c(c2c1C#N)CC(=O)N3Cc1ccc(Cl)cc1	-5.5%	-0.6%	5.3%	3.6%	-3.7%			
CN(CCO)c1ccc(/C=N/Nc2nncc3ccccc23)cc1	98.7% (active)	99.7% (active)	103% (active)	98.7% (active)	93.4% (active)			
O=[N+]([O-])c1ccccc1N/N=C1\CCc2ccccc21	-9.3%	-5.8%	-10.4%	0.7%	-0.8%			
COc1cccc(-c2nc3cc(C)ccc3o2)c1	96.1% (active)	99.2% (active)	102% (active)	96.9% (active)	94.2% (active)			
O=C(Nc1ccc2c(c1)CCC2)c1cccc(S(=O)(=O)Nc2ccccc2Cl)c1	44%	40.3%	50.8% (active)	13.2%	4.6%			
COC(=O)c1ccc(NCC(=O)c2ccccc2)cc1	10.5%	97.3% (active)	103% (active)	96% (active)	60.5% (active)			
CC(=NCc1ccco1)c1c(C(F)(F)F)[nH]n(-c2nc3ccccc3s2)c1=O	91.7% (active)	91.9% (active)	99.8% (active)	98.1% (active)	89.3% (active)			
O=c1oc2cc(O)ccc2cc1-c1ccc(F)cc1	98.4% (active)	99.7% (active)	103% (active)	98.2% (active)	95.4% (active)			
O=C(Nc1ccc(Cl)cc1)c1ccsn1	49.7%	46.8%	78.1% (active)	60.3% (active)	51.9% (active)			
Cc1ccccc1C(=O)Nc1ccc(N2CCCCCC2)cc1	73.8% (active)	72.6% (active)	91.7% (active)	67.2% (active)	51.9% (active)			
O=C(/C=C/c1ccco1)Nc1ccc(Oc2ccccc2)cc1	51% (active)	64.2% (active)	89.4% (active)	40.7%	38.3%			

Compound	inhibition [1]	inhibition [2]	inhibition [3]	inhibition (Caspase-3 (Homo sapiens))	inhibition [4]	activation [5]	inhibition [6]	inhibition [7]
Fc1ccc2nc(N3CCCCC3)sc2c1	7.7%	78.8% (active)	97.3% (active)	80.5% (active)	18.4%			
Cc1sc(NC(=O)c2ccc3ncsc3c2)c(C(N)=O)c1C	-15.3%	-7.6%	-2.8%	3.3%	-10.5%			
O=C(c1ccc(CSc2ccccc2)cc1)N1CCCCCC1	57.5% (active)	57% (active)	80% (active)	54.3% (active)	65.5% (active)			
C/C(=N\NC(=O)c1ccoc1C)c1ccccc1O	38.5%	36.8%	80.7% (active)	77.3% (active)	63% (active)			
CCn1nccc1C(=O)Nc1ccc(Cl)c(Cl)c1	61.1% (active)	57.7% (active)	80.6% (active)	35.5%	66.5% (active)			
CCCc1cc(=O)oc2c(C)c(OCC(=O)Nc3ccccn3)ccc12	18.2%	14.4%	23.3%	39.2%	11.8%			
CC(C)(C)c1ccc(NC(=O)NCc2ccco2)cc1	-28.3%	-17.7%	-5.7%	-5.5%	-7.2%			
C/C(=C\C(=O)c1ccccc1)Nc1cccc(O)c1	43.1%	47.3%	82.2% (active)	39.4%	66.4% (active)			
CCN1CC=C2C(C#N)=C(N)C(C#N)(C#N)[C@H](c3ccoc3)[C@H]2C1	-12.3%	-5.5%	-13.6%	1.7%	-10.5%			
COc1ccc(/C=C/c2noc(-c3ccccc3OC(C)=O)n2)cc1	55.1% (active)	87.7% (active)	94.5% (active)	77% (active)	22.7%			
COc1cccc(C(=O)c2cc3ccc(O)cc3oc2=O)c1	98.7% (active)	100% (active)	103% (active)	98.7% (active)	98% (active)			
O=C(Nc1ccccc1)c1ccc(NC(=O)c2cccs2)cc1	-8.2%	-4.8%	0.7%	38.2%	-1.7%			
Cc1[nH]n(C(N)=S)c(=O)c1N=Nc1ccc(Cl)cc1Cl	81.4% (active)	89.8% (active)	93.3% (active)	85.3% (active)	38.9%			
O=C(Nc1ccccc1C(=O)Nc1ccncc1)c1ccc([N+](=O)[O-])cc1	47.2%	57.2% (active)	85.4% (active)	65.1% (active)	10.6%			
O=C(Cn1ccc([N+](=O)[O-])n1)NCc1cccs1	-12.3%	-5.9%	-4.5%	-1.1%	-8.7%			
O=C(c1cnn2ccccc12)N1CCc2ccccc21	36.7%	39.6%	78.5% (active)	74% (active)	61.4% (active)			
O=C(Nc1ccc(C(=O)O)c(O)c1)c1ccccc1	73% (active)	73.7% (active)	94.9% (active)	93.7% (active)	82.8% (active)			
Cc1cccc(-c2noc(-c3ccc(F)cc3)n2)c1	63.5% (active)	69.8% (active)	89.5% (active)	80.6% (active)	61.4% (active)			
Cc1[nH]n(-c2ccc([N+](=O)[O-])cc2)c(=O)c1C=NCCN1CCN(C(=O)c2ccccc2F)CC1	20.7%	17.1%	3.9%	37.1%	49.3%			
COc1ccccc1C(=O)Nc1ccc(NC(=O)c2ccco2)c(C)c1	45.3%	47.1%	81.2% (active)	82.5% (active)	58.6% (active)			
O=C(Nc1ncc([N+](=O)[O-])s1)C1COc2ccccc2O1 (stereo not drawn)	98.8% (active)	99.8% (active)	103% (active)	98.4% (active)	48.6%			
Cc1ccc(OC(=O)c2cc3ccccc3o2)cc1	50.7% (active)	51.4% (active)	90.8% (active)	46.9%	64.7% (active)			
O=C(Nc1ccc(F)cc1)c1cc2c(s1)CCCC2	93.3% (active)	93.7% (active)	101% (active)	84% (active)	84.2% (active)			
COc1ccccc1NC(=O)c1ccc(N2CC3CC(C2)c2cccc(=O)n2C3)c(NC(=O)c2cccnc2)c1 (stereo not drawn)	8.2%	5.2%	12.1%	8.9%	3.7%			
COc1cccc(C(=O)Nc2nc3ccc(S(C)(=O)=O)cc3s2)c1	4.4%	86.4% (active)	98.9% (active)	89.2% (active)	73.5% (active)			
